From ChEMBL document CHEMBL1135416, “Nonpeptide bradykinin B2 receptor antagonists: conversion of rodent-selective bradyzide analogues into potent, orally-active human bradykinin B2 receptor antagonists” (J Med Chem, 2002) come the findings set out here.

Molecules are shown by their SMILES. Converted amounts (≈) assume the structure as drawn.

The target of data set [1] is T1, B2 bradykinin receptor (Homo sapiens, UniProt P30411).
T1 sequence (P30411 whole entry): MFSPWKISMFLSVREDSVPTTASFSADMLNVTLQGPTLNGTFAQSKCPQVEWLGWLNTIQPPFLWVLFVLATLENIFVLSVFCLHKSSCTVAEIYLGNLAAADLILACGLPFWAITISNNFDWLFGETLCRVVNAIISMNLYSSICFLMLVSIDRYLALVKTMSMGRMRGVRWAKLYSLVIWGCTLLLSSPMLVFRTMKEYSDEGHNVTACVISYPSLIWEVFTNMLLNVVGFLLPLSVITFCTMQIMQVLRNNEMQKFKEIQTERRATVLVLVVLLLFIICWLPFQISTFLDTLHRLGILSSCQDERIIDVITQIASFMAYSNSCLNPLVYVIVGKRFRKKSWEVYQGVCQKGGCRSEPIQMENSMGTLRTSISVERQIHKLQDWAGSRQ
The data set can be described thus: Displacement of [3H]BK (1 nM) from human Bradykinin receptor B2 expressed in Cos-7 cells. It is filed as cell-based. The gist of the method:
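[3H]BK was 1 nM and nonspecific binding was set with 10 µM BK. Incubation was 60 min at 4 °C, then GF/B filtration, a cold 50 mM Tris pH 7.4 wash and counting. Ki was derived from IC50 (Cheng–Prusoff). Data are mean ± SEM of ≥3 triplicate experiments.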

Data set [2] addresses T2, B2 bradykinin receptor (Rattus norvegicus, UniProt P25023).
T2 sequence (P25023 whole entry): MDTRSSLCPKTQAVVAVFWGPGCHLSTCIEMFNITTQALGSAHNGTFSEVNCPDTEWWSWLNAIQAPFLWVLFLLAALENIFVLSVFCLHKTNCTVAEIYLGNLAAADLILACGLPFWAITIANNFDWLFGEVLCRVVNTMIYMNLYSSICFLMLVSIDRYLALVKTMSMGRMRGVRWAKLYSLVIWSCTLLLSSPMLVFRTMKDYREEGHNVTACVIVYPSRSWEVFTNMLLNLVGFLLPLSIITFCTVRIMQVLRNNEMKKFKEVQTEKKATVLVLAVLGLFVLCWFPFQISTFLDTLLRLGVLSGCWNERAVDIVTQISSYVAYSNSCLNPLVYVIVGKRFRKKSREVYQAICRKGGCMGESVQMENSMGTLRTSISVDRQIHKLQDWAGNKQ
As to the kind of experiment: Inhibition of specific binding of [3H]-BK (1 nM) to rat Bradykinin receptor B2 by 50% in NG108-15 cell membranes. Also noted: species or system Membrane. The gist of the method:
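NG108-15 cell membranes (rodent B2) were diluted to about 0.3 mg/mL protein in 25 mM potassium phosphate pH 6.5 with 1 mM EGTA, 0.1 mM bacitracin, chymostatin and BSA. [3H]BK was 1 nM and nonspecific binding was set with 10 µM BK. Incubation was 60 min at 4 °C, followed by PEI-soaked GF/B filtration, a cold phosphate pH 6.5 wash and scintillation counting. Ki was derived from IC50 (Cheng–Prusoff). Data are mean ± SEM of ≥3 experiments in triplicate.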

The species named for data set [3] is Rattus norvegicus. The data set can be described thus: Reversal of turpentine-induced mechanical […] in rats. It is filed as functional. The essentials:
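Rats received an intraplantar injection of 50 µL turpentine/paraffin (1:1) into the left hind paw. Three days later, compound or vehicle was given orally or iv, and the paw withdrawal threshold (mean of two readings) was taken 1 h later. ED50 was the dose giving 50% of maximum reversal. Efficacy was the maximum reversal as % of the pre-turpentine threshold.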

The target of data set [4] is T1, B2 bradykinin receptor. As to the kind of experiment: Antagonism of the [Ca2+] efflux actions of human Bradykinin receptor B2 (SK-N-SH neuroblastoma). It counts as functional.
Data set [5] deals with T1, B2 bradykinin receptor. The data set can be described thus: Antagonism of the [Ca2+] efflux actions of human Bradykinin receptor B2 (WI38 fibroblasts). It counts as functional.
For data set [6], the target named is T2, B2 bradykinin receptor. As to the kind of experiment: Inhibition of Bradykinin receptor B2-mediated contractions of rat uterus smooth muscle. It counts as functional, tissue-based.
Data set [7] is filed under the species Rattus norvegicus. The data set can be described thus: Reversal of FCAT-induced mechanical […] in rats. It counts as functional. The gist of the method:
(§1)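 Female Sprague-Dawley rats (100-120 g) under light enflurane received 100 µL FCA into one knee. Three to six days later, each hind paw was placed on a pressure transducer with the uninjected leg bearing 100 g, and the load tolerated by the injected leg was read half-hourly. Compounds were given after three control readings. The response was expressed as % maximal reversal (100% = equal load on both legs).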

The target of data set [8] is T2, B2 bradykinin receptor. The data set can be described thus: Inhibition of increase in [Ca2+] efflux from NG108-15 cells caused by activation of rat Bradykinin receptor B2. It counts as functional, cell-based.
For data set [9], the species on record is Rattus norvegicus. As to the kind of experiment: Oral efficacy against FCAT-induced mechanical […] in rats. It is filed as functional. The gist of the method: as §1
The species entered for data set [10] is Rattus norvegicus. The data set can be described thus: Duration of action (excess) in FCAT-induced mechanical […] in rats. It counts as functional.
Data set [11] concerns the target T1, B2 bradykinin receptor. As to the kind of experiment: Antagonism of the [Ca2+] efflux actions of the human Bradykinin receptor B2 (SK-N-SH neuroblastoma). It is filed as functional.
Data set [12] in a line: Solubility at pH 7.4. It is filed as physicochemical. The settings on record: buffer.
Data set [13] deals with T1, B2 bradykinin receptor. As to the kind of experiment: Antagonism of the [Ca2+] efflux actions of the human Bradykinin receptor B2 (WI38 fibroblasts). It is filed as functional.

In the case of `CN(C)CCN(C)CCNC(=O)[C@@H]1CCCN1S(=O)(=O)c1ccc(N/N=C(\S)NC(c2ccccc2Cl)c2ccccc2Cl)c([N+](=O)[O-])c1`, the Ki on B2 bradykinin receptor [1] came to 34.1 nM; on B2 bradykinin receptor [2], 5.46 nM.
For `CN(C)CCCN(C)CCNC(=O)[C@@H]1CCCN1S(=O)(=O)c1ccc(NNC(=O)NC2c3ccccc3CCc3ccccc32)c([N+](=O)[O-])c1`, the ED50 in the data set filed under Rattus norvegicus [3] stood at 0.11 µmol/kg; in the data set filed under Rattus norvegicus [7] it was 0.043 µmol/kg. Further, the IC50 against B2 bradykinin receptor [4] worked out at 91 nM; against B2 bradykinin receptor [5], 17 nM; against B2 bradykinin receptor [6], 2.4 nM; at B2 bradykinin receptor [8] it was 105 nM. Further, the Ki at B2 bradykinin receptor [1] amounted to 0.79 nM; on B2 bradykinin receptor [2], 10.7 nM.
As to `CN(C)CCN(C)CCNC(=O)c1cccn1S(=O)(=O)c1ccc(N/N=C(\S)NC2c3ccccc3CCc3ccccc32)c([N+](=O)[O-])c1`, the Ki on B2 bradykinin receptor [1] stood at 1.47 nM; on B2 bradykinin receptor [2], 64.5 nM.
`CN(C)CCN(C)CCNC(=O)[C@H]1CCCN1S(=O)(=O)c1ccc(NNC(=S)NC(c2ccccc2)c2ccccc2)c([N+](=O)[O-])c1` returned a Ki at B2 bradykinin receptor [1] of 1430 nM.
For the molecule `CN(C)CCCN(C)CCCNC(=O)[C@@H]1CCCN1S(=O)(=O)c1ccc(N/N=C(\S)NC(c2ccccc2)c2ccccc2)c([N+](=O)[O-])c1`, the values for the Ki on B2 bradykinin receptor [1] and on B2 bradykinin receptor [2] were 95 nM and 0.31 nM, respectively.
At B2 bradykinin receptor [1], `CN(C)CCCN(C)CCNC(=O)[C@@H]1CCCN1S(=O)(=O)c1ccc(N/N=C(\S)NC2c3ccccc3-c3ccccc32)c([N+](=O)[O-])c1` had a Ki of 645 nM.
As for `CN(C)CCCN(C)CCNC(=O)c1cccn1S(=O)(=O)c1ccc(NNC(=O)NC2c3ccccc3CCc3ccccc32)c(Cl)c1`, the inhibitory constant (Ki) at B2 bradykinin receptor [1] amounted to 253 nM.
Consider `CN(C)CCCN(C)CCNC(=O)[C@@H]1CCCN1S(=O)(=O)c1ccc(N/N=C(\S)NC(c2ccccc2)c2ccccc2)c([N+](=O)[O-])c1`, for which the Ki on B2 bradykinin receptor [1] is 119 nM; on B2 bradykinin receptor [2] it was 0.023 nM.
Turning to `CN(C)CCN(C)CCNC(=O)[C@@H]1CCCN1S(=O)(=O)c1ccc(NNC(=S)NC2c3ccccc3CCc3ccccc32)c([N+](=O)[O-])c1`, the Ki on B2 bradykinin receptor [1] turned out to be 4.67 nM; at B2 bradykinin receptor [2], 14.5 nM.
As to `CN(C)CCN(C)CCNC(=O)[C@@H]1CCCN1S(=O)(=O)c1ccc(NNC(=O)NC(c2ccccc2)c2ccccc2)c(Cl)c1`, the affinity on B2 bradykinin receptor [2] corresponds to a Ki of 7.3 nM.
As for `CN(C)CCN(C)CCNC(=O)[C@@H]1CCCN1S(=O)(=O)c1ccc(NNC(=S)NC(c2ccccc2)c2ccccc2)c([N+](=O)[O-])c1`, the affinity at B2 bradykinin receptor [1], expressed as Ki, was 772 nM. In the data set listed under Rattus norvegicus [9], this molecule came in with an ED50 of 0.84 µmol/kg. This molecule also came in with a Time in the data set filed under Rattus norvegicus [10] of 4 h.
`CN(C)CCCN(C)CCNC(=O)c1cccn1S(=O)(=O)c1ccc(NNC(=O)NC2c3ccccc3CCc3ccccc32)c([N+](=O)[O-])c1`: the ED50 in the data set listed under Rattus norvegicus [3] was 0.32 µmol/kg; in the data set listed under Rattus norvegicus [7] it was 0.027 µmol/kg. Further, the half-inhibitory concentration (IC50) on B2 bradykinin receptor [11] stood at 12 nM; against B2 bradykinin receptor [6], 1.9 nM; at B2 bradykinin receptor [13] it was 55 nM; against B2 bradykinin receptor [8] it was 141 nM. Moreover, the solubility in [12] is 400 µg/mL (≈ 569 µM). The Ki on B2 bradykinin receptor [1] stood at 2.79 nM; at B2 bradykinin receptor [2], 176 nM.
`CN(C)CCN(C)CCNC(=O)c1cccn1S(=O)(=O)c1ccc(NNC(=S)NC(c2ccccc2)c2ccccc2)c([N+](=O)[O-])c1` yielded a Ki at B2 bradykinin receptor [1] of 237 nM.
